Here are results for 95 compounds from ChEMBL document CHEMBL4513216, “Probing the Open Global Health Chemical Diversity Library for Multistage-Active Starting Points for Next-Generation Antimalarials” (ACS Infect Dis, 2020).

The nature of this series: Toxicity liver stage against HepG2, at 10uM. The settings on record: human, HepG2-A16-CD81EGFP cells; read-out: INHIBITION
Format: cell-based. Set-up: test concentration 10 uM, cell line HepG2-A16-CD81EGFP. In short, it runs like this: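 Uninfected HepG2-A16-CD81EGFP cells, 3 × 10^3 per well, 1536-well, plated on prespotted compound at 10 μM final, parasite-free screening media added to match infected plates; puromycin 10 μM positive, DMSO 0.5% negative; run in parallel with 48 h PbLuc assay at 37 °C, 5% CO2; viability by CellTiter-Glo luminescence, normalized to controls.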
For `CN(C)c1ccc(-c2nnc([C@H]3CCN(C4CCCCC4)C3)o2)cc1`, the cytotoxicity at 10 µM was 0.174%. Next, `CNC(=O)C(C)(C)N1CCC[C@H]1C(=O)NC(C)(C)C`: -2.63%. The figure for `COc1ccc(-c2noc([C@@H]3C[C@H](NC(=O)NC(C)C)CN3C)n2)cc1` is -1.47%; for `CS(=O)(=O)c1ccc(CN2C[C@@H]3OCC(=O)N(CC(N)=O)[C@@H]3C2)cc1` it is 2.67%; for `CCOC(=O)[C@@H]1[C@@H](c2ccccc2)CN2CCN(C(=O)C3CC3)C[C@H]12` it is -0.973%. The figure for `O=C(O)CCNC(=O)N1CCc2c([nH]c3ccc(Cl)cc23)C1` is 11.9%; for `COCCN1C[C@@H]2CN(C(=O)CC3CC3)C[C@@H]2C1=O` it is 7.8%.

Regarding `C[C@@H]1C[C@H]2CN(C(=O)C3=CCCC3)C[C@H]2O1`, the cytotoxicity at 10 µM came out at 0.199%. Turning to `O=C(NCCc1ccccn1)[C@@]12CCO[C@@H]1CCN(CC1CC1)C2`, the cytotoxicity at 10 µM was 5.79%. Next, `CC(C)CNC(=O)[C@H]1CCS(=O)(=O)[C@@H]2CN(Cc3cccnc3)C[C@H]12`: -2.36%. Turning to `CCOCc1ncn2c1CN(C(=O)Nc1ccccc1CC)CC2`, the cytotoxicity at 10 µM amounted to 7.45%. Turning to `O=C(Nc1ccc(F)cc1F)Nc1c[nH]c(=O)[nH]c1=O`, the cytotoxicity at 10 µM is -3.55%. As to `CCn1cc(CNC(=O)CC(C)C)cn1`, the cytotoxicity at 10 µM worked out at 4.18%. The figure for `Cc1nc(N2CCN(C(=O)c3ccccn3)CC2)c2c(n1)c(C)nn2C` is 5.06%; for `N#CCC1CC(c2ccc(F)cc2)=NO1` (stereo not given) it is -2.37%; for `CCn1cc(CN(C)S(=O)(=O)c2cc(Cl)ccc2Cl)cn1` it is 8.6%.

On to `O=C1CC(c2ccccc2)c2snc(C(=O)O)c2N1` (stereo not given), for which the cytotoxicity at 10 µM was -5.02%. On to `CC(C)c1cc(C(=O)NCCc2nc(-c3cccnc3)n[nH]2)[nH]n1`, for which the cytotoxicity at 10 µM stood at 8.02%. With `OCc1cc(C2CCCN2c2ncccn2)n[nH]1` (stereo not given), the cytotoxicity at 10 µM came out at 8.32%. Regarding `CC(C)NC(=O)[C@@H]1CN(C)C[C@]12COc1ccc(F)cc1C2=O`, the cytotoxicity at 10 µM is 2.17%.

On to `COCC(=O)N1C[C@@H](O)[C@H](N2CCN(c3ccccc3)CC2)C1`, for which the cytotoxicity at 10 µM was found to be 2.7%. Regarding `CN(C)C(=O)c1cn[nH]c1C1(C)CCN(c2ncccn2)CC1`, the cytotoxicity at 10 µM stood at 5.88%. Next, `Cc1nn(C)cc1-c1cc(C(=O)NCC(C)(C)c2ccccc2F)n[nH]1`: 6.82%; `CCCn1nccc1-c1cc(C2CCN(C(C)=O)CC2)ccn1`: -1.68%; `CC(=O)NC(=O)C1(CCCc2ccncc2)CCN1` (stereo not given): -24.5%. Next, `O=C(NC(Cc1ccsc1)c1nccs1)C1CC1` (stereo not given): -28.3%; `Cc1ccc(S(=O)(=O)NC(=O)CCc2ccccc2)cc1N(C)C`: -0.31%.

For `CCn1nc2c(cc1=O)CN(CC1CCCCO1)CC2` (stereo not given), the cytotoxicity at 10 µM was -2.94%.

As to `Cc1cc(C)n(CC(C)NC(=O)C(C)(C)c2ccccc2F)n1` (stereo not given), the cytotoxicity at 10 µM is -2.58%. For the compound `CCc1noc(C)c1C(=O)NCCCC(CC)(CC)C1OCCO1`, the cytotoxicity at 10 µM was -10.1%. For the compound `NC(=O)CC1CCN(c2cncc(OCc3ccccc3)n2)CC1`, the cytotoxicity at 10 µM came to 8.84%. For `CN(C)c1nc(CNC(=O)Nc2cccc([S+](C)[O-])c2)cs1` (stereo not given), the cytotoxicity at 10 µM is -5.27%. For `O=S(=O)(NC1CCN(CC(F)(F)F)C1)c1cc(F)cc(F)c1` (stereo not given), the cytotoxicity at 10 µM was -5.18%. The figure for `CC(C(=O)N1CCN(CCOc2ccccc2)CC1)n1cncn1` (stereo not given) is -4.88%; for `Cc1n[nH]c(C)c1CNC(=O)NC1CCCCC1` it is 1.91%; for `Cc1cn2c(CN(C)C(=O)c3cnc(N)c(Cl)c3)c(C)nc2s1` it is -8.46%. Turning to `Cc1cccc(C(=O)NCc2ccc(OCCN(C)C)cc2)c1C`, the cytotoxicity at 10 µM stood at 1.52%. As for `Cc1nc(CCNc2ccc(-c3nc(C)c(C)c(=O)[nH]3)cn2)cs1`, the cytotoxicity at 10 µM stood at 2.07%. As for `COc1cc(Nc2c(C#N)c(=O)n(C)c(=O)n2C)cc(OC)c1`, the cytotoxicity at 10 µM is -3.65%.

Take `CCOCCCNC(=O)N(C)Cc1ccc(SC)c(OC)c1`: the cytotoxicity at 10 µM is -5.41%. Next, `O=C(O)c1ccc(S(=O)(=O)Nc2c(F)cccc2-n2cccn2)cc1`: -8.8%; `Cc1cc(C(=O)Nc2cnn(CC(=O)NC3CCCC3)c2)c(C)s1`: 3.07%. For the compound `CCOc1cccc(COC(=O)c2ccc(F)cn2)n1`, the cytotoxicity at 10 µM is 0.296%.

For the compound `CC(c1nc(C2CC2)no1)N(C)Cc1ccc2c(c1)OCCO2` (stereo not given), the cytotoxicity at 10 µM amounted to 0.611%.

For `Cc1ccsc1CN(C)C(=O)C1CCCN(C(N)=O)C1` (stereo not given), the cytotoxicity at 10 µM stood at 5.09%. `CC(c1ccc(Br)cc1)N1CCCN(C(N)=O)CC1` (stereo not given): the cytotoxicity at 10 µM came out at 2.1%. `O=C1COc2cccc(OCc3ccccn3)c2N1`: the cytotoxicity at 10 µM was 2.2%. Next, `O=S(=O)(NCCc1c[nH]c2cc(F)ccc12)C1CCOC1` (stereo not given): 8.57%; `O=C(CN1CCCNC1=O)Nc1ccccc1C(=O)C1CCCC1`: 9.83%. Next, `O=C(NCCNC(=O)N1CCC(c2ccccc2)C1)C1CC1` (stereo not given): -3.08%; `CCN(CC)C(CNS(=O)(=O)c1ccc(C(=O)NC)cc1)c1ccco1` (stereo not given): 4.62%.

In the case of `O=C(C1CC=CC1)N1Cc2nccn2CC(CN2CCCC2)C1` (stereo not given), the cytotoxicity at 10 µM is -86.5%. The figure for `Cc1cccc(C(=O)N2CCc3c(COCC4CC4)cncc3C2)n1` is -80.1%; for `CCO[C@@H]1CCN(C(=O)N(C)C)[C@@H]1Cc1cnn(C)c1` it is -73.4%. In the case of `CNc1ccnc(N2CCC(c3nnc(CN4CCCC4)n3C)CC2)n1`, the cytotoxicity at 10 µM turned out to be 0.715%. Next, `c1ccc(Cc2noc(CCNC3CCOC4(CCOCC4)C3)n2)cc1` (stereo not given): -0.872%. Next, `CS(=O)(=O)c1ncc(CN2CCN3CCCC3C2)n1CC1CCCCC1` (stereo not given): -4.9%. On to `COc1ccc(F)cc1C(C(=O)O)N1CCCN(C2CCCC2)CC1` (stereo not given), for which the cytotoxicity at 10 µM is -8.63%. Consider `O=C(c1cn(CC(=O)N2CCc3[nH]cnc3C2)c2ccccc12)C1CC1`, for which the cytotoxicity at 10 µM was 10.2%.

On to `CN[C@@H](CO)C(=O)NCc1cc2n(n1)CCCN(C1CCCCC1)C2`, for which the cytotoxicity at 10 µM is -3.14%. For `CSCCCN1C[C@H](NC(=O)c2cnn(C)c2)[C@@H](C2CC2)C1`, the cytotoxicity at 10 µM worked out at 4.43%.

For `CCN(CC)C1CCN(C(=O)c2cc(CC(C)C)nn2CC)C1` (stereo not given), the cytotoxicity at 10 µM is -7.74%. On to `Cc1nc(C2CCN(C(=O)c3cccnc3)CC2)c2sccn12`, for which the cytotoxicity at 10 µM was -5.35%. Next, `CCCc1noc(CNc2ccc(C(=O)N3CCCC3)cc2C)n1`: -2.83%; `Cc1ccc(F)c(NS(=O)(=O)c2cc(C(=O)O)oc2C)c1`: -3.52%; `CC(C)CCC(C)NC(=O)CN1C=Nc2ccccc2S1(=O)=O` (stereo not given): -1.64%. Next, `CC(Cn1cccn1)NCc1nc(-c2ccco2)no1` (stereo not given): -2.66%; `NS(=O)(=O)c1ccc(C(=O)N2CCCC2c2ccccc2)o1` (stereo not given): -6.48%; `COc1ccc(C(=O)N2CCCC2c2noc(C(C)C)n2)nn1` (stereo not given): -4.01%. Next, `CCn1ccnc1CN1CCN(CC(O)CN2CCOCC2)CC1` (stereo not given): -7.83%; `COc1ccccc1NC(=O)NCC(O)c1ccc(F)cc1F` (stereo not given): 4.1%. As for `O=C1NCC(C(=O)Nc2ncc(Cc3cccc(F)c3)s2)N1` (stereo not given), the cytotoxicity at 10 µM was -2.45%.

For the compound `CCN(Cc1c(F)cccc1F)Cn1nc(C)c2c(C)onc2c1=O`, the cytotoxicity at 10 µM is -1.52%. The figure for `Cc1nccn1CCCC(=O)N1CCC(N(C)c2cccnn2)CC1` is -13.4%. On to `Cc1nn(C)c(C)c1C1CCCN1C(=O)c1nccnc1N` (stereo not given), for which the cytotoxicity at 10 µM was -3.08%. In the case of `CCC1c2ccsc2CCN1C(=O)NCCNc1ncccn1` (stereo not given), the cytotoxicity at 10 µM is -13.6%. For the compound `CN(CC1COc2ccccc2O1)C(=O)NCCCn1ccnc1` (stereo not given), the cytotoxicity at 10 µM was -5.54%.

In the case of `Cc1cc(NC(=O)CCN(CC2CCOC2)C2CC2)no1` (stereo not given), the cytotoxicity at 10 µM was -0.794%. Next, `c1cnnc(N2CCCC2CNc2nc3ccccc3o2)c1` (stereo not given): -2.96%; `CS(=O)(=O)Cc1ccc(CNC(=O)c2cccnc2O)cc1`: 0.481%.

In the case of `CCn1cnnc1C1CCN(C(=O)C(OC)c2ccccc2)CC1` (stereo not given), the cytotoxicity at 10 µM turned out to be 5.25%.

Consider `CSCC[C@H](N)c1nnc(SCc2cc(C)ccc2C)o1`, for which the cytotoxicity at 10 µM stood at 0.0308%. For `O=C(c1ncccn1)N1CCC2(CC1)COC(COc1ccccn1)C2` (stereo not given), the cytotoxicity at 10 µM was -1.96%.

`CN(C)C(=O)COCC1CN(Cc2ccoc2)Cc2ncn(C)c21` (stereo not given): the cytotoxicity at 10 µM stood at 5.99%.

As for `O=C(NCc1ccco1)[C@@H]1CC[C@@H]2[C@@H](CCN2CC2CC2)O1`, the cytotoxicity at 10 µM was -4.48%.

For the compound `COc1ccc(CN2CCC3(CC2)NC(=O)CC3c2cnn(C)c2)cc1` (stereo not given), the cytotoxicity at 10 µM came to 0.424%. As for `CC(=O)N1[C@H](CN(C)C)C[C@@H]2CN(C(=O)c3occc3C)CC[C@@H]21`, the cytotoxicity at 10 µM worked out at 0.847%.

As for `COc1cc(CNC(C)Cn2cccn2)cc2c1OCO2` (stereo not given), the cytotoxicity at 10 µM was found to be 1.58%.

`CCN1CCC2(C=C(C(=O)NC3CC3)c3ccccc32)CC1`: the cytotoxicity at 10 µM was 6.2%. For `CN(C)CCOCc1cncc2c1CCN(C1CCOCC1)C2`, the cytotoxicity at 10 µM turned out to be 4.62%.

Consider `O=C1CO[C@@H]2CN(Cc3cccnc3)C[C@H]2N1Cc1ccncc1`, for which the cytotoxicity at 10 µM is -77.6%.

Consider `Cc1cccc(CN2CCC3(CCCN(C(=O)c4ccsc4)C3)C2=O)n1` (stereo not given), for which the cytotoxicity at 10 µM was -1.14%.

In the case of `CCCn1cc(Cl)c(C(=O)N2C[C@H]3CC(OC)C[C@H]3C2)n1` (stereo not given in full), the cytotoxicity at 10 µM was 0.19%. Next, `Cc1noc(C)c1CN1C(=O)[C@@H]2CC[C@H]1CN(Cc1nccs1)C2`: -0.626%; `COc1cc(O)cc2c1C(=O)CC(c1ccc(O)cc1)O2` (stereo not given): -3.07%.
